Converted amounts (≈) assume the structure as drawn. The source made the active and inactive calls. No cut-off for these calls is given here.
Assays:
[1] = target: T1, Secreted frizzled-related protein 1 (Homo sapiens, UniProt Q8N474); assay: Inhibition of human sFRP1 expressed in human U2OS assessed as luciferase activity by TCF-luciferase reporter gene assay
T1 sequence (Q8N474 whole entry): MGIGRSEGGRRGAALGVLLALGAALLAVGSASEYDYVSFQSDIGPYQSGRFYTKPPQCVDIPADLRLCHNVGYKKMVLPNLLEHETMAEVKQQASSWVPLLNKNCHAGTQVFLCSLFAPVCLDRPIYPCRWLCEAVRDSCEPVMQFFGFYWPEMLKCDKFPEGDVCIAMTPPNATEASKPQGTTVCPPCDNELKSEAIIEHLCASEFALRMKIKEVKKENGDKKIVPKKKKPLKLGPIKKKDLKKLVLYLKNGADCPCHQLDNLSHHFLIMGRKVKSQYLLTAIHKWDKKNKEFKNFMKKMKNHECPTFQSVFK
Procedure, shortened: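 Cell-based functional assay in U2OS human osteosarcoma cells transfected with human sFRP-1, Wnt-3 and a TCF-luciferase reporter gene measuring canonical Wnt pathway activation; EC50 derived from luciferase signal.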

Mus musculus = species on record: Mus musculus; assay: Increase in bone formation in mouse calvaria assessed as number of osteoblast on bone surface at 5 uM after 7 days relative to control; type: functional
CYP2C9 = CYP2C9 (Homo sapiens, UniProt P11712); assay: Inhibition of CYP2C9 at 3 uM; type: ADME
CYP2C9, sequence (P11712 whole entry): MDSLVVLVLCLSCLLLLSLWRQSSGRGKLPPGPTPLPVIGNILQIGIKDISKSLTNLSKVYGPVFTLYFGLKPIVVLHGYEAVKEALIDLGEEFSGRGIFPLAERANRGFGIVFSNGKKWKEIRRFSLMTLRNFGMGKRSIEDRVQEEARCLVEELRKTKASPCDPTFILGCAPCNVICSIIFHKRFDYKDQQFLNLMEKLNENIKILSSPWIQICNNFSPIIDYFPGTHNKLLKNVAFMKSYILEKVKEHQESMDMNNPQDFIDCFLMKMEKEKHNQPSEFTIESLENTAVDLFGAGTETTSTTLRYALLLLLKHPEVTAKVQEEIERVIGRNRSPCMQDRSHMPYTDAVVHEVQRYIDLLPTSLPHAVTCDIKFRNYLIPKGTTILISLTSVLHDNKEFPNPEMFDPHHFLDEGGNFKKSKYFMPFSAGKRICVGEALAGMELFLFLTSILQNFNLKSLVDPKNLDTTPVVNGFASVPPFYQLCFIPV

[2] = Metabolic stability in rat microsomes assessed as half life; type: ADME, Microsome
[3] = Increase in bone formation in mouse calvaria assessed as increase in bone area at 5 uM after 7 days relative to control; type: functional
CYP3A4 = CYP3A4 (Homo sapiens, UniProt P08684); assay: Inhibition of CYP3A4 at 3 uM; type: ADME
CYP3A4, sequence (P08684 whole entry): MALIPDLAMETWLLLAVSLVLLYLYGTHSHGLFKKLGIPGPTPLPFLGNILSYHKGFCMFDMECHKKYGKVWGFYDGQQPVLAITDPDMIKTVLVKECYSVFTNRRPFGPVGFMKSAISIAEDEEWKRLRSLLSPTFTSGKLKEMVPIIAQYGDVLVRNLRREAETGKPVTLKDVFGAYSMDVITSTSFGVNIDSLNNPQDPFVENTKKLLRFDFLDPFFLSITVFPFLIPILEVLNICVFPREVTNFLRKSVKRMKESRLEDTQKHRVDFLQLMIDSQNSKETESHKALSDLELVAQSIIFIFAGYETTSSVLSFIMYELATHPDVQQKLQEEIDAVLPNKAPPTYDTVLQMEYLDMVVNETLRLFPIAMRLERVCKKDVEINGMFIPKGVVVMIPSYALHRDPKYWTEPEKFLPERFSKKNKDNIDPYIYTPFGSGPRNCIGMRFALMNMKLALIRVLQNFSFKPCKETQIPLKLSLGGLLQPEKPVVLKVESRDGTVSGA

[4] = target: T2, Secreted frizzled-related protein 1 (Homo sapiens) (UniProt Q8N474); assay: Inhibition of human sFRP1 expressed in human U2OS assessed as fold induction in luciferase activity at 15 uM by TCF-luciferase reporter gene assay relative to control
T2 sequence (whole entry): T1 sequence (Q8N474 whole entry)
Procedure, shortened: (§1)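 U2OS human osteosarcoma cells transfected with human sFRP-1, Wnt-3 and a TCF-luciferase reporter (canonical Wnt read-out). Inhibitor tested at 15 µM or 30 µM. Luciferase signal without inhibitor set at 1; fold induction measured in quadruplicate.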

[5] = Aqueous solubility at pH 7.4; type: physicochemical; settings: buffer
CYP2D6 = CYP2D6 (Homo sapiens, UniProt P10635); assay: Inhibition of CYP2D6 at 3 uM; type: ADME
CYP2D6, sequence (P10635 whole entry): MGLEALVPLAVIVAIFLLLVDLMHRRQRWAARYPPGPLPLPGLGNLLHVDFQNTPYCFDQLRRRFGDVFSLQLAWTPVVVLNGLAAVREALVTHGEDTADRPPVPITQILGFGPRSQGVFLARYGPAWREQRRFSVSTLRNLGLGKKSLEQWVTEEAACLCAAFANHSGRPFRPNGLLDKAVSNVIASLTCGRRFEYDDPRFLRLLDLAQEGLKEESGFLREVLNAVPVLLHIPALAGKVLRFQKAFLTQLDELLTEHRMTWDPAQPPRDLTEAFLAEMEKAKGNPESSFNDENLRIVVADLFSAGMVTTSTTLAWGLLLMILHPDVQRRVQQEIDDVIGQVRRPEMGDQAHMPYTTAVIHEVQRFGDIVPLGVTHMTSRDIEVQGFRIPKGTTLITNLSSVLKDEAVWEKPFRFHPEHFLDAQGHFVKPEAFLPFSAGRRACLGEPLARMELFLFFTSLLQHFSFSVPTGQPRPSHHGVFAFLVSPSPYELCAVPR

[6] = target: T1, Secreted frizzled-related protein 1; assay: Binding affinity to human sFRP1 by fluorescence spectroscopy
Procedure, shortened: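 Binding constant (K_D) taken from changes in intrinsic tryptophan fluorescence of sFRP-1 on inhibitor binding; excitation 295 nm, emission 340 nm. Stoichiometry of binding also determined.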

[7] = Metabolic stability in human microsomes assessed as half life; type: ADME, Microsome
[8] = target: T2, Secreted frizzled-related protein 1 (Homo sapiens); assay: Inhibition of human sFRP1 expressed in human U2OS assessed as fold induction in luciferase activity at 30 uM by TCF-luciferase reporter gene assay relative to control; procedure, shortened: as §1

EC50 [1] [µM] | inhibition at 3 µM (CYP2C9) [%] | half-life [2] [min] | inhibition at 3 µM (CYP3A4) [%] | fold change (FC) [4] | solubility [5] [µg/mL] | inhibition at 3 µM (CYP2D6) [%] | Compound | other results
6.97 | 84 | 1 | 96 | 3 | 1 (≈ 2.04 µM) | 11 | CCc1ccc(S(=O)(=O)c2ccccc2)cc1S(=O)(=O)NCCc1ccc(OC)c(OC)c1 | Activity (Mus musculus): Active; Activity [3]: 50%
3.88 | 41 | 5 | 70 | 2.5 | 1 (≈ 2.41 µM) | 12 | Cc1ccc(S(=O)(=O)c2ccccc2)cc1S(=O)(=O)NCCc1ccccc1 | Kd [6]: 0.35 µM
 |  |  |  | 1.5 |  |  | COc1ccc(S(=O)(=O)c2ccccc2)cc1S(=O)(=O)NCCc1ccccc1 | 
 |  |  |  | 3.3 |  |  | CCc1ccc(S(=O)(=O)c2ccccc2)cc1S(=O)(=O)NCCc1ccccc1 | 
1.27 | 14 | 12 | 43 | 3.3 | 26 (≈ 63.3 µM) | 9 | CCc1ccc(S(=O)(=O)c2ccccc2)cc1S(=O)(=O)NCCCN(C)C | half-life [7]: 26.7 min
 |  |  |  | < 1 |  |  | O=S(=O)(NCCc1ccccc1)c1cccc(S(=O)(=O)c2ccccc2)c1 | 
 |  |  |  | 2.2 |  |  | Cc1ccc(S(=O)(=O)c2ccc(C)c(S(=O)(=O)NCCc3ccccc3)c2)cc1 | 
 |  |  |  | 1.3 |  |  | Cc1ccc(S(=O)(=O)c2ccccc2)cc1S(=O)(=O)NCCCc1ccccc1 | 
9 | 25 | 16 | 78 | 4.2 | > 100 | 25 | CCc1ccc(S(=O)(=O)c2ccccc2)cc1S(=O)(=O)NCCCN1CCCC1 | 
 |  |  |  | 2.7 |  |  | Cc1ccc(S(=O)(=O)c2ccc(F)cc2)cc1S(=O)(=O)NCCc1ccccc1 | 
 |  |  |  |  |  |  | Cc1ccc(S(=O)(=O)c2ccc(Cl)cc2)cc1S(=O)(=O)Nc1ccccc1 | fold change (FC) [8]: 1
 |  |  |  |  |  |  | Cc1ccc(S(=O)(=O)c2ccccc2)cc1S(=O)(=O)NCc1ccccc1 | fold change (FC) [8]: < 1
 |  |  |  | < 1 |  |  | Cc1ccc(S(=O)(=O)c2ccccc2)cc1S(=O)(=O)N(C)CCc1ccccc1 | 

From ChEMBL document CHEMBL1151763, “Identification of diarylsulfone sulfonamides as secreted frizzled related protein-1 (sFRP-1) inhibitors” (J Med Chem, 2008)
